Measurements from ChEMBL document CHEMBL5107946, “SF5- and SCF3-substituted tetrahydroquinoline compounds as potent bactericidal agents against multidrug-resistant persister Gram-positive bacteria” (RSC Med Chem, 2021).
In brackets after ≈: the same amount, converted by molar mass. Activity calls are given as the source filed them.

Assays:
[1] = tested on: Staphylococcus aureus; test: Antibacterial activity against Staphylococcus aureus ATCC 25923 assessed as bacterial growth inhibition incubated for 18 to 20 hrs by CLSI based broth microdilution assay; format: functional; details: time 18-20 hrs
Outline: (§1)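 CLSI broth microdilution; compounds and control antibiotics made up at 10 mg mL−1 in DMSO (stock), serially diluted 1:2 across the plate. Inoculum adjusted to 0.5 McFarland, then diluted 1:100 into wells. Plates incubated static at 37 °C for 18–20 h before MIC read.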

[2] = tested on: Staphylococcus aureus; test: Antibacterial activity against Staphylococcus aureus ATCC 25923 assessed as bacterial growth inhibition at 16 ug/ml incubated for 18 to 20 hrs by CLSI based broth microdilution assay; format: functional, organism-based; details: dose 16.0 µg/ml, time 18-20 hrs
Outline: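 Single-concentration screen at 16 μg mL−1 final. Overnight TSB culture was diluted 1:1000 in cation-adjusted MHB and grown to early exponential phase. 1 mL of culture was added to compound in glass tubes and incubated overnight at 37 °C. OD600 was read and normalized to the DMSO control after subtracting medium-only OD.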

[3] = tested on: Staphylococcus aureus; test: Antibacterial activity against methicillin-resistant Staphylococcus aureus ATCC 33592 assessed as fold increase in MIC incubated for 30 days by resistance development based broth microdilution assay; format: functional; details: time 30 day
Outline: (§2)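 Multi-step resistance selection over 30 days. MIC determined first. Each day, 5 μL from the turbid well just below the MIC was diluted 1:1000 in CA-MHB and used as inoculum for the next broth microdilution MIC. Resistance defined as a rise of more than four-fold over the starting MIC.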

[4] = tested on: Cell membrane; test: Induction of cell membrane permeability in Staphylococcus aureus ATCC 25923 at 4 ug/ml by DiOC2 dye based flow cytometry assay; details: dose 4.0 µg/ml
Outline: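 Flow cytometry on S. aureus ATCC 25923 grown in TSB to exponential phase (OD600 0.2–0.3), then treated. Cells were washed twice in PBS and resuspended in buffer. To-PRO 3 iodide (red) and DiOC2 (green) were added and samples analysed immediately. The red/green ratio was used as the permeabilization readout, with bithionol 4 μg mL−1 as positive control.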

[5] = tested on: Cell membrane; test: Induction of cell membrane disruption in persister Staphylococcus aureus ATCC 25923 at 32 ug/ml incubated for 6 hrs by scanning electron microscopy; details: dose 32.0 µg/ml
[6] = tested on: Staphylococcus aureus; test: Antibacterial activity against methicillin-resistant Staphylococcus aureus USA300 assessed as bacterial growth inhibition incubated for 18 to 20 hrs by CLSI based broth microdilution assay; format: functional; details: time 18-20 hrs; outline: as §1
[7] = tested on: Enterococcus faecalis; test: Antibacterial activity against vancomycin-resistant Enterococcus faecalis ATCC 51575 assessed as bacterial growth inhibition incubated for 18 to 20 hrs by CLSI based broth microdilution assay; format: functional; details: time 18-20 hrs; outline: as §1
[8] = tested on: Staphylococcus aureus; test: Antibacterial activity against methicillin-resistant Staphylococcus aureus ATCC 33592 assessed as bacterial growth inhibition incubated for 18 to 20 hrs by CLSI based broth microdilution assay; format: functional; details: time 18-20 hrs; outline: as §1
[9] = tested on: Enterococcus faecium; test: Antibacterial activity against vancomycin-resistant Enterococcus faecium ATCC 700221 assessed as bacterial growth inhibition incubated for 18 to 20 hrs by CLSI based broth microdilution assay
[10] = tested on: Listeria monocytogenes; test: Antibacterial activity against Listeria monocytogenes ATCC 19115 assessed as bacterial growth inhibition incubated for 18 to 20 hrs by CLSI based broth microdilution assay; format: functional; details: time 18-20 hrs
Outline: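 MIC by CLSI broth microdilution. Compounds were made as 10 mg mL−1 DMSO stocks and serially diluted 1:2. Inoculum was set to 0.5 McFarland and diluted 1:100 into the wells. Plates were incubated static at 37 °C for 18–20 h before reading the MIC.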

[11] = tested on: Enterococcus faecalis; test: Antibacterial activity against Enterococcus faecalis ATCC 29212 assessed as bacterial growth inhibition incubated for 18 to 20 hrs by CLSI based broth microdilution assay; format: functional; details: time 18-20 hrs; outline: as §1
[12] = tested on: Staphylococcus aureus; test: Antibacterial activity against methicillin-resistant Staphylococcus aureus USA300 assessed as fold increase in MIC incubated for 30 days by resistance development based broth microdilution assay; format: functional; details: time 30 day; outline: as §2
[13] = tested on: Staphylococcus aureus; test: Antibacterial activity against methicillin-resistant Staphylococcus aureus ST239 (ARLG 1644) assessed as bacterial growth inhibition incubated for 18 to 20 hrs by CLSI based broth microdilution assay; format: functional; details: time 18-20 hrs; outline: as §1
[14] = tested on: Staphylococcus aureus; test: Antibacterial activity against methicillin-resistant Staphylococcus aureus ST239 (ARLG 1665) assessed as bacterial growth inhibition incubated for 18 to 20 hrs by CLSI based broth microdilution assay; format: functional; details: time 18-20 hrs; outline: as §1
[15] = tested on: Staphylococcus aureus; test: Antibacterial activity against methicillin-resistant Staphylococcus aureus ST1312 (ARLG 1649) assessed as bacterial growth inhibition incubated for 18 to 20 hrs by CLSI based broth microdilution assay; format: functional; details: time 18-20 hrs; outline: as §1
[16] = tested on: Staphylococcus aureus; test: Antibacterial activity against methicillin-resistant Staphylococcus aureus ST239 (ARLG 1663) assessed as bacterial growth inhibition incubated for 18 to 20 hrs by CLSI based broth microdilution assay; format: functional; details: time 18-20 hrs; outline: as §1
[17] = tested on: Enterococcus faecium; test: Bactericidal activity against vancomycin-resistant Enterococcus faecium ATCC 700221 assessed as reduction in colony forming unit incubated for 20 hrs; details: ATCC 700221, 20 h
[18] = tested on: Staphylococcus aureus; test: Bactericidal activity against methicillin-resistant Staphylococcus aureus USA300 assessed as reduction in colony forming unit incubated for 20 hrs; format: functional
Outline: (§3)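 Follows the broth microdilution MIC plate. 4 μL taken from each well without growth, spotted in duplicate on tryptic soy agar and incubated static at 37 °C for 20 h. MBC taken as the concentration giving 99.9% reduction in CFU.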

[19] = tested on: Staphylococcus aureus; test: Bactericidal activity against Staphylococcus aureus ATCC 25923 assessed as reduction in colony forming unit incubated for 20 hrs; format: functional; outline: as §3
[20] = tested on: Enterococcus faecalis; test: Bactericidal activity against vancomycin-resistant Enterococcus faecalis ATCC 51575 assessed as reduction in colony forming unit incubated for 20 hrs; format: functional; outline: as §3
[21] = tested on: Enterococcus faecalis; test: Bactericidal activity against Enterococcus faecalis ATCC 29212 assessed as reduction in colony forming unit incubated for 20 hrs; format: functional; outline: as §3
[22] = tested on: Staphylococcus aureus; test: Bactericidal activity against methicillin-resistant Staphylococcus aureus ATCC 33592 assessed as reduction in colony forming unit incubated for 20 hrs; format: functional; outline: as §3

| SMILES | MIC [1] [µg/mL] | Activity [2] | MIC [7] [µg/mL] | MIC [9] [µg/mL] | MIC [10] [µg/mL] | MIC [11] [µg/mL] | also measured |
| --- | --- | --- | --- | --- | --- | --- | --- |
| FS(F)(F)(F)(F)c1ccc2c(c1)[C@H]1[C@@H]3CC[C@@H](C3)[C@H]1[C@H](c1cn[nH]c1)N2 | 16 (≈ 40.9 µM) | Active | – | – | – | – | – |
| C/C(=C\C(=O)OCCCCCCCCC(=O)O)C[C@@H]1OC[C@H](C[C@@H]2O[C@H]2[C@@H](C)[C@H](C)O)[C@@H](O)[C@H]1O [MUPIROCIN] | – | – | – | – | – | – | fold change (FC) [3]: >250 |
| Oc1c(Cl)cc(Cl)cc1Sc1cc(Cl)cc(Cl)c1O | – | – | – | – | – | – | Activity [4]: Active; Activity [5]: Active |
| FC(F)(F)Oc1ccc2c(c1)[C@H]1[C@@H]3CC[C@@H](C3)[C@H]1[C@H](c1c[nH]nc1C(F)(F)F)N2 | 4 (≈ 9.58 µM) | Active | 8 (≈ 19.2 µM) | 4 (≈ 9.58 µM) | 4 (≈ 9.58 µM) | 8 (≈ 19.2 µM) | MIC [6]: 8 µg/mL (≈ 19.2 µM); MIC [8]: 4 µg/mL (≈ 9.58 µM) |
| Fc1ccc2c(c1)[C@H]1[C@@H]3CC[C@@H](C3)[C@H]1[C@H](c1c[nH]nc1C(F)(F)F)N2 | – | Active | – | – | – | – | – |
| O=C(O)c1cn(C2CC2)c2cc(N3CCNCC3)c(F)cc2c1=O [CIPROFLOXACIN] | – | – | – | – | – | – | fold change (FC) [12]: 16; fold change (FC) [3]: 64 |
| O=C(O)c1ccc([C@@H]2Nc3ccc(S(F)(F)(F)(F)F)cc3[C@H]3[C@@H]4CC[C@@H](C4)[C@H]32)cc1 | 4 (≈ 8.98 µM) | Active | 4 (≈ 8.98 µM) | 4 (≈ 8.98 µM) | 4 (≈ 8.98 µM) | 4 (≈ 8.98 µM) | MIC [6]: 16 µg/mL (≈ 35.9 µM); MIC [8]: 4 µg/mL (≈ 8.98 µM) |
| FC(F)(F)c1n[nH]cc1-c1nc2ccc(S(F)(F)(F)(F)F)cc2c2c1[C@H]1CC[C@@H]2C1 | 4 (≈ 8.78 µM) | Active | 8 (≈ 17.6 µM) | 8 (≈ 17.6 µM) | 8 (≈ 17.6 µM) | 8 (≈ 17.6 µM) | MIC [6]: 8 µg/mL (≈ 17.6 µM); MIC [8]: 8 µg/mL (≈ 17.6 µM) |
| FC(F)(F)c1n[nH]cc1[C@@H]1Nc2ccccc2[C@H]2[C@@H]3CC[C@@H](C3)[C@H]21 | – | Active | – | – | – | – | – |
| FC(F)(F)c1ccc2c(c1)N[C@@H](c1c[nH]nc1C(F)(F)F)[C@@H]1[C@H]3CC[C@H](C3)[C@H]21 | 4 (≈ 9.97 µM) | Active | 8 (≈ 19.9 µM) | 8 (≈ 19.9 µM) | 8 (≈ 19.9 µM) | 8 (≈ 19.9 µM) | MIC [6]: 8 µg/mL (≈ 19.9 µM); MIC [8]: 8 µg/mL (≈ 19.9 µM) |
| CC(C)Oc1ccc2c(c1)[C@H]1[C@@H]3CC[C@@H](C3)[C@H]1[C@H](c1c[nH]nc1C(F)(F)F)N2 | – | Active | – | – | – | – | – |
| FS(F)(F)(F)(F)c1ccc2c(c1)[C@H]1[C@@H]3CC[C@@H](C3)[C@H]1[C@H](c1c[nH]cn1)N2 | 8 (≈ 20.4 µM) | Active | – | – | – | – | – |
| Cc1onc(-c2ccccc2)c1C(=O)N[C@@H]1C(=O)N2[C@@H]1SC(C)(C)[C@@H]2C(=O)O [OXACILLIN] | – | – | – | – | – | – | MIC [13]: 512 µg/mL (≈ 1280 µM); MIC [14]: 512 µg/mL (≈ 1280 µM); MIC [15]: 256 µg/mL (≈ 638 µM); MIC [16]: 256 µg/mL (≈ 638 µM) |
| CC(=O)NC[C@H]1CN(c2ccc(N3CCOCC3)c(F)c2)C(=O)O1 [LINEZOLID] | – | – | – | – | 2 (≈ 5.93 µM) | – | MBC [17]: > 128 µg/mL; MBC [18]: 64 µg/mL (≈ 190 µM); MBC [19]: 64 µg/mL (≈ 190 µM); MBC [20]: > 128 µg/mL; MBC [21]: 64 µg/mL (≈ 190 µM); MBC [22]: 64 µg/mL (≈ 190 µM) |
| FC(F)(F)Sc1ccc2c(c1)[C@H]1[C@@H]3CC[C@@H](C3)[C@H]1[C@H](c1c[nH]nc1C(F)(F)F)N2 | 4 (≈ 9.23 µM) | Active | 8 (≈ 18.5 µM) | 4 (≈ 9.23 µM) | 4 (≈ 9.23 µM) | 8 (≈ 18.5 µM) | MIC [6]: 4 µg/mL (≈ 9.23 µM); MIC [8]: 2 µg/mL (≈ 4.61 µM) |
| CN[C@H](CC(C)C)C(=O)N[C@H]1C(=O)N[C@@H](CC(N)=O)C(=O)N[C@H]2C(=O)N[C@H]3C(=O)N[C@H](C(=O)N[C@H](C(=O)O)c4cc(O)cc(O)c4-c4cc3ccc4O)[C@H](O)c3ccc(c(Cl)c3)Oc3cc2cc(c3O[C@@H]2O[C@H](CO)[C@@H](O)[C@H](O)[C@H]2O[C@H]2C[C@](C)(N)[C@H](O)[C@H](C)O2)Oc2ccc(cc2Cl)[C@H]1O [VANCOMYCIN] | – | – | > 128 | > 128 | 1 (≈ 0.69 µM) | 2 (≈ 1.38 µM) | MBC [17]: > 128 µg/mL; MBC [18]: 2 µg/mL (≈ 1.38 µM); MBC [19]: 2 µg/mL (≈ 1.38 µM); MBC [20]: > 128 µg/mL; MBC [21]: 2 µg/mL (≈ 1.38 µM); MBC [22]: 2 µg/mL (≈ 1.38 µM) |
| FC(F)Oc1ccc2c(c1)[C@H]1[C@@H]3CC[C@@H](C3)[C@H]1[C@H](c1c[nH]nc1C(F)(F)F)N2 | – | Active | – | – | – | – | – |
